Source: ChEMBL document CHEMBL2331228, “Synthesis and insight into the structure-activity relationships of chalcones as antimalarial agents” (J Med Chem, 2013)
Converted amounts (≈) assume the structure as drawn.

Assays:
Plasmodium falciparum [1] = assay: Antimalarial activity against schizont stage of chloroquine-sensitive Plasmodium falciparum 3D7 after more than 40 hrs by Giemsa staining-based light microscopic analysis; format: functional; conditions: 3D7, 40 h
Procedure, shortened: (§1)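 Ring stages (5% D-sorbitol synchronized) of 3D7 were grown in RPMI with 10% FBS, gentamycin and Fungizone at 37 °C under CO2. They were exposed in duplicate to compound (DMSO stock, 5 mg/mL) at 2, 10 and 50 μg/mL, with 3% cell suspension and 1% parasitized cells, for >40 h. Giemsa-stained thin smears were counted for schizonts. MIC is the lowest concentration giving 100% inhibition of schizont maturation.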

Plasmodium falciparum [2] = assay: Antimalarial activity against schizont stage of chloroquine-sensitive Plasmodium falciparum 3D7 assessed as reduction in parasitemia at 50 ug/ml after more than 40 hrs by Giemsa staining-based light microscopy; format: functional; design: scale not given: the % may be the effect or the level left; procedure, shortened: as §1

Row | Compound | MIC (Plasmodium falciparum [1]) | Activity (Plasmodium falciparum [2])
1 | CC(C)CCCC1(C)CCc2c(ccc(C(=O)/C=C/c3cccnc3)c2O)O1 (stereo unspecified) | 5.27 µM (≈ 2 µg/mL) | –
2 | CC1(C)C=Cc2c(ccc(C(=O)/C=C/c3ccc(Br)cc3)c2O)O1 | 130 µM (≈ 50.2 µg/mL) | –
3 | COc1ccc(/C=C/C(=O)c2cc(CC=C(C)C)c(O)cc2O)cc1OC | 27.2 µM (≈ 10 µg/mL) | –
4 | CC(C)=CCCC1(C)C=Cc2c(ccc(/C=C/C(=O)c3ccc(C)c(C)c3)c2O)O1 (stereo unspecified) | 24.9 µM (≈ 10 µg/mL) | –
5 | COc1ccc(/C=C/C(=O)c2ccc3c(c2O)C=CC(C)(C)O3)cc1 | > 149 µM | <100%
6 | CC(C)=CCCC1(C)C=Cc2c(ccc(C(=O)/C=C/c3cccnc3)c2OCCN2CCCCC2)O1 (stereo unspecified) | 4.11 µM (≈ 2 µg/mL) | –
7 | CC(C)=CCCC1(C)C=Cc2c(ccc(C(=O)/C=C/c3ccc([N+](=O)[O-])cc3)c2O)O1 (stereo unspecified) | 119 µM (≈ 50.1 µg/mL) | –
8 | CC(=O)Oc1ccc(/C=C/C(=O)c2ccc3c(c2O)C=CC(C)(C)O3)cc1 | 27.5 µM (≈ 10 µg/mL) | –
9 | COc1ccc(C(=O)c2cc3cc(/C=C/C(=O)c4ccc5c(c4O)C=CC(C)(CCC=C(C)C)O5)ccc3o2)cc1 (stereo unspecified) | > 91.2 µM | <100%
10 | COc1ccccc1/C=C/C(=O)c1ccc2c(c1O)C=CC(C)(CCC=C(C)C)O2 (stereo unspecified) | 124 µM (≈ 50.1 µg/mL) | –
11 | CC1(C)C=Cc2c(ccc(C(=O)/C=C/c3ccc(Cl)cc3)c2O)O1 | 147 µM (≈ 50.1 µg/mL) | –
12 | COCOc1ccc(/C=C/C(=O)c2c(O)c3c(c4c2OC(C)(CCC=C(C)C)C=C4)OC(C)(CCC=C(C)C)C=C3)cc1C(OC)OC (stereo unspecified) | 15.2 µM (≈ 10 µg/mL) | –
13 | CC1(C)C=Cc2c(ccc(C(=O)/C=C/c3ccc(OCCN4CCCCC4)cc3)c2OCCN2CCCCC2)O1 | 3.67 µM (≈ 2 µg/mL) | –
14 | COc1ccc(CCC(=O)c2ccc3c(c2O)C=CC(C)(C)O3)cc1 | > 148 µM | <100%
15 | COc1cc(/C=C/C(=O)c2ccc3c(c2O)C=CC(C)(CCC=C(C)C)O3)cc(OC)c1OC (stereo unspecified) | 21.6 µM (≈ 10 µg/mL) | –
16 | CC1(C)C=Cc2c(ccc(C(=O)/C=C/c3ccc([N+](=O)[O-])cc3)c2O)O1 | > 142 µM | <100%
17 | CC1(C)C=Cc2c(ccc(C(=O)/C=C/c3cccnc3)c2O)O1 | 32.6 µM (≈ 10 µg/mL) | –
18 | CC(C)=CCc1cc(C(=O)/C=C/c2ccc(Cl)cc2)c(O)cc1O | 146 µM (≈ 50.1 µg/mL) | –
19 | CC1(C)C=Cc2c(ccc(C(=O)/C=C/c3ccc(F)cc3)c2O)O1 | 154 µM (≈ 50.1 µg/mL) | –
20 | CC(C)=CCCC1(C)C=Cc2c(ccc(C(=O)/C=C/c3ccc(O)cc3)c2O)O1 (stereo unspecified) [LESPEOL] | 25.6 µM (≈ 10 µg/mL) | –
21 | Cc1ccc2nc(Cl)c(/C=C/C(=O)c3ccc4c(c3O)C=CC(C)(C)O4)cc2c1 | 123 µM (≈ 50.1 µg/mL) | –
22 | COc1cc(OC)c(OC)cc1/C=C/C(=O)c1cc(CC=C(C)C)c(O)cc1O | 25.1 µM (≈ 10 µg/mL) | –
23 | CC(C)CCCC1(C)CCc2c(ccc(C(=O)/C=C/c3ccc(O)cc3)c2O)O1 (stereo unspecified) | 127 µM (≈ 50.1 µg/mL) | –
24 | CC(C)=CCCC1(C)C=Cc2c(ccc(C(=O)/C=C/c3ccc(C#N)cc3)c2O)O1 (stereo unspecified) | 5.01 µM (≈ 2 µg/mL) | –
25 | CC(C)=CCCC1(C)C=Cc2ccc(O)c(C(=O)CCc3cc(C=O)ccc3O)c2O1 (stereo unspecified) | 9.12 µM (≈ 3.84 µg/mL) | –

Row | Compound | MIC (Plasmodium falciparum [1]) | Activity (Plasmodium falciparum [2])
26 | CC(C)=CCCC1(C)C=Cc2c(ccc(C(=O)/C=C/c3ccc(F)c(F)c3)c2O)O1 (stereo unspecified) | 22.6 µM (≈ 9.28 µg/mL) | –
27 | CCOc1cc(/C=C/C(=O)c2ccc3c(c2O)C=CC(C)(C)O3)ccc1F | > 136 µM | <100%
28 | COc1ccc(/C=C/C(=O)c2ccc3c(c2O)C=CC(C)(CCC=C(C)C)O3)cc1 (stereo unspecified) | > 124 µM | <100%
29 | CC(C)=CCCC1(C)C=Cc2c(ccc(C(=O)/C=C/c3ccc(Cl)cc3)c2O)O1 (stereo unspecified) | > 123 µM | <100%
30 | COCOc1ccc(/C=C/C(=O)c2cc(CC=C(C)C)c(O)cc2O)cc1 | 27.2 µM (≈ 10 µg/mL) | –
31 | COc1ccccc1/C=C/C(=O)c1cc(CC=C(C)C)c(O)cc1O | 29.6 µM (≈ 10 µg/mL) | –
32 | CC1(C)C=Cc2c(ccc(C(=O)/C=C/c3ccc(F)c(F)c3)c2O)O1 | 146 µM (≈ 50 µg/mL) | –
33 | CC(C)=CCCC1(C)C=Cc2c(ccc(C(=O)/C=C/c3ccc(N(C)C)cc3)c2O)O1 (stereo unspecified) | > 120 µM | <100%
34 | CC1(C)C=Cc2c(ccc(C(=O)CCc3ccc(O)cc3)c2O)O1 | 30.9 µM (≈ 10 µg/mL) | –
35 | CCOc1ccc(/C=C/C(=O)c2ccc3c(c2O)C=CC(C)(CCC=C(C)C)O3)cc1 (stereo unspecified) | 120 µM (≈ 50.1 µg/mL) | –
36 | CC1(C)C=Cc2c(ccc(C(=O)CCc3ccc(O)c(O)c3)c2O)O1 | 29.4 µM (≈ 10 µg/mL) | –
37 | CC(C)=CCCC1(C)C=Cc2c(ccc(C(=O)/C=C/c3cc(Cl)cc(Cl)c3)c2O)O1 (stereo unspecified) | 113 µM (≈ 50.2 µg/mL) | –
38 | CC(C)=CCCC1(C)C=Cc2c(ccc(C(=O)/C=C/c3ccc(OCCN4CCCCC4)cc3)c2OCCN2CCCCC2)O1 (stereo unspecified) | 3.26 µM (≈ 2 µg/mL) | –
39 | CC1(C)C=Cc2c(ccc(C(=O)/C=C/c3cc4ccccc4nc3Cl)c2O)O1 | 128 µM (≈ 50.1 µg/mL) | –
40 | CCOc1ccc(/C=C/C(=O)c2ccc3c(c2O)C=CC(C)(C)O3)cc1 | > 143 µM | <100%
41 | COc1cc(/C=C/C(=O)c2cc(CC=C(C)C)c(O)cc2O)ccc1O | 28.2 µM (≈ 10 µg/mL) | –
42 | COc1cc(OC)c(OC)cc1/C=C/C(=O)c1ccc2c(c1O)C=CC(C)(C)O2 | 25.2 µM (≈ 10 µg/mL) | –
43 | COCOc1ccc(/C=C/C(=O)c2ccc3c(c2O)C=CC(C)(CCC=C(C)C)O3)cc1C=O (stereo unspecified) | 21.6 µM (≈ 10 µg/mL) | –
44 | CC(C)=CCCC1(C)C=Cc2c(ccc(C(=O)/C=C/c3ccc(F)cc3)c2O)O1 (stereo unspecified) | 128 µM (≈ 50.1 µg/mL) | –
45 | CC1(C)CCc2c(ccc(C(=O)/C=C/c3cccnc3)c2O)O1 | 32.4 µM (≈ 10 µg/mL) | –
46 | COc1ccc(/C=C/C(=O)c2cc(CC=C(C)C)c(O)cc2O)cc1 | 28.6 µM (≈ 9.67 µg/mL) | –
47 | COc1ccc(/C=C/C(=O)c2ccc3c(c2O)CCC(C)(CCCC(C)C)O3)cc1 (stereo unspecified) | 123 µM (≈ 50.1 µg/mL) | –
48 | CC1(C)C=Cc2c(ccc(C(=O)/C=C/c3cnc4ccccc4c3)c2O)O1 | > 140 µM | <100%
49 | CCOc1cc(F)ccc1/C=C/C(=O)c1ccc2c(c1O)C=CC(C)(C)O2 | 136 µM (≈ 50.1 µg/mL) | –
50 | CC(C)=CCCC1(C)C=Cc2c(ccc(C(=O)/C=C/c3ccc(Cl)cc3Cl)c2O)O1 (stereo unspecified) | > 113 µM | <100%

Row | Compound | MIC (Plasmodium falciparum [1]) | Activity (Plasmodium falciparum [2])
51 | CC1(C)C=Cc2c(ccc(C(=O)/C=C/c3ccccn3)c2O)O1 | 32.6 µM (≈ 10 µg/mL) | –
52 | CC1(C)C=Cc2c(ccc(C(=O)/C=C/c3cc(C=O)ccc3O)c2O)O1 | 28.6 µM (≈ 10 µg/mL) | –
53 | CC1(C)C=Cc2c(ccc(C(=O)/C=C/c3ccc(C#N)cc3)c2O)O1 | > 151 µM | <100%
54 | CC(C)=CCc1cc(C(=O)/C=C/c2ccc(N(C)C)cc2)c(O)cc1O | 142 µM (≈ 50.1 µg/mL) | –
55 | COc1ccc(CCC(=O)c2ccc3c(c2O)C=CC(C)(C)O3)cc1OC | > 136 µM | <100%
56 | COc1ccc(/C=C/C(=O)c2ccc3c(c2O)C=CC(C)(C)O3)cc1OC | 137 µM (≈ 50.1 µg/mL) | –
57 | CC1(C)CCc2cc(C(=O)/C=C/c3cccnc3)c(O)cc2O1 | 32.4 µM (≈ 10 µg/mL) | –
58 | CC(C)=CCCC1(C)C=Cc2c(ccc(C(=O)/C=C/c3cc4ccccc4nc3Cl)c2O)O1 (stereo unspecified) | 109 µM (≈ 50.1 µg/mL) | –
59 | CC(C)=CCCC1(C)C=Cc2c(ccc(C(=O)/C=C/c3cccc([N+](=O)[O-])c3)c2O)O1 (stereo unspecified) | 4.77 µM (≈ 2 µg/mL) | –
60 | CC(C)=CCCC1(C)C=Cc2c(ccc(C(=O)/C=C/c3cccnc3)c2O)O1 (stereo unspecified) | 5.33 µM (≈ 2 µg/mL) | –
61 | COc1ccc(/C=C/C(=O)c2cc(CC=C(C)C)c(O)cc2O)cc1O | 28.2 µM (≈ 10 µg/mL) | –
62 | CC1(C)C=Cc2c(ccc(C(=O)/C=C/c3ccc(F)cc3F)c2O)O1 | > 146 µM | <100%
63 | CC(C)=CCCC1(C)C=Cc2c(ccc(C(=O)/C=C/c3ccccn3)c2O)O1 (stereo unspecified) | 26.7 µM (≈ 10 µg/mL) | –
64 | CCOc1ccc(/C=C/C(=O)c2cc(CC=C(C)C)c(O)cc2O)cc1 | 28.4 µM (≈ 10 µg/mL) | –
65 | CC1(C)C=Cc2c(ccc(C(=O)/C=C/c3ccc(O)cc3)c2O)O1 | 155 µM (≈ 50.1 µg/mL) | –
66 | COc1ccc(/C=C/C(=O)c2ccc(O)c(CC=C(C)C)c2O)cc1O | 28.2 µM (≈ 10 µg/mL) | –
67 | CC(C)=CCCC1(C)C=Cc2c(ccc(/C=C/C(=O)c3cccc(C)c3)c2O)O1 (stereo unspecified) | 25.8 µM (≈ 10 µg/mL) | –
68 | CC(C)=CCCC1(C)C=Cc2c(ccc(C(=O)/C=C/c3cnc4ccccc4c3)c2O)O1 (stereo unspecified) | 23.5 µM (≈ 10 µg/mL) | –
69 | COc1ccccc1/C=C/C(=O)c1ccc2c(c1O)C=CC(C)(C)O2 | > 149 µM | <100%
70 | CC(C)=CCCC1(C)C=Cc2c(ccc(C(=O)/C=C/c3cc4cc(C)ccc4nc3Cl)c2O)O1 (stereo unspecified) | 106 µM (≈ 50.1 µg/mL) | –
71 | CC1(C)C=Cc2c(ccc(C(=O)/C=C/c3ccc(Cl)cc3Cl)c2O)O1 | 5.34 µM (≈ 2 µg/mL) | –
72 | CC(C)=CCCC1(C)C=Cc2c(ccc(C(=O)CCc3cc(C=O)ccc3O)c2O)O1 (stereo unspecified) | 10.3 µM (≈ 4.33 µg/mL) | –
73 | CC(C)=CCCC1(C)C=Cc2c(ccc(C(=O)/C=C/c3ccc4oc(C(=O)c5ccccc5)cc4c3)c2O)O1 (stereo unspecified) | 19.3 µM (≈ 10 µg/mL) | –
74 | CC(C)=CCCC1(C)C=Cc2c(ccc(C(=O)/C=C/c3ccc(Br)cc3)c2O)O1 (stereo unspecified) | > 111 µM | <100%
75 | COc1ccc(/C=C/C(=O)c2ccc3c(c2O)C=CC(C)(CCC=C(C)C)O3)cc1OC (stereo unspecified) | 115 µM (≈ 50.1 µg/mL) | –
